In brackets after ≈: the same amount, converted by molar mass.
What was measured:
Staphylococcus aureus [1] = test: Antimicrobial activity against Staphylococcus aureus 29213 after 21 hrs by broth microdilution method; format: functional; conditions: Staphylococcus aureus, 29213, 21 h
Outline: (§1)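 Microtiter broth dilution at 37°C for 21 h in DEAE-refined LB medium prepared in 10 mM Tris, pH 7.4. Bacteria were grown overnight in 3% trypticase soy broth, rinsed in Tris and used at about 10^6 CFU/ml. Final peptide was 0.6–80 µM in twofold steps. Growth was read visually as pellet and at OD540. MIC is >95% inhibition with no visible pellet. Two separate experiments.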

Pseudomonas aeruginosa [2] = test: Antimicrobial activity against Pseudomonas aeruginosa ATCC 27853 after 21 hrs by broth microdilution method; format: functional; conditions: ATCC 27853, 21 h; outline: as §1
Staphylococcus aureus [3] = test: Antimicrobial activity against Staphylococcus aureus 2844 after 21 hrs by broth microdilution method; format: functional; conditions: Staphylococcus aureus, 2844, 21 h; outline: as §1
Pseudomonas aeruginosa [4] = test: Antimicrobial activity against Pseudomonas aeruginosa 15159 after 21 hrs by broth microdilution method; format: functional; conditions: Pseudomonas aeruginosa, 15159, 21 h; outline: as §1
Staphylococcus aureus [5] = test: Antimicrobial activity against Staphylococcus aureus FDA 486 after 21 hrs by broth microdilution method; format: functional; conditions: FDA 486, 21 h; outline: as §1
[6] = Stability of the compound at 136 uM after 4 hrs in presence of aureolysin; format: ADME
Outline: (§2)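 Peptide at 136 µM was incubated with protease (peptide:enzyme 300:1) for 4 h at 37°C in 10 mM Tris, pH 7.4. The reaction was stopped by boiling in Laemmli buffer, then run on Tris-Tricine 16.5% SDS-PAGE and Coomassie stained. Band densitometry gave the undegraded fraction, normalized to peptide incubated without enzyme. Two separate experiments.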

[7] = Stability of the compound at 136 uM after 4 hrs in presence of […] V8 protease; format: ADME; outline: as §2
[8] = Stability of the compound at 136 uM after 4 hrs in presence of human neutrophil elastase; format: ADME; outline: as §2
[9] = Stability of the compound at 136 uM after 4 hrs in presence of Pseudomonas aeruginosa elastase; format: ADME; outline: as §2

## CC[C@@H](C)[C@@H](NC(=O)[C@H](CCCNC(=N)N)NC(=O)[C@H](CCC(N)=O)NC(=O)[C@@H](NC(=O)[C@H](NC(=O)[C@H](CCCNC(=N)N)NC(=O)[C@H](CCCCN)NC(=O)[C@@H](Cc1ccccc1)NC(=O)[C@H](CCC(=O)O)NC(C)=O)[C@H](C)CC)C(C)C)C(=O)N[C@@H](CCCCN)C(=O)N[C@@H](CC(=O)O)C(=O)N[C@H](Cc1ccccc1)C(=O)N[C@@H](CC(C)C)C(=O)N[C@@H](CCCNC(=N)N)C(=O)N[C@@H](CC(N)=O)C(=O)N[C@@H](CC(C)C)C(=O)N[C@H](C(N)=O)C(C)C [listing 1 of 2 here]
Staphylococcus aureus [1]
  MIC: > 80 µM
Pseudomonas aeruginosa [2]
  MIC: > 80 µM
Staphylococcus aureus [3]
  MIC: > 80 µM
Pseudomonas aeruginosa [4]
  MIC: > 80 µM
Staphylococcus aureus [5]
  MIC: > 80 µM

## CC[C@H](C)[C@H](NC(=O)[C@H](CCCCN)NC(=O)[C@H](CCC(=O)O)NC(=O)[C@H](CCCCN)NC(=O)[C@H](CO)NC(=O)[C@H](CCCCN)NC(=O)[C@H](CCCNC(=N)N)NC(=O)[C@H](Cc1ccccc1)NC(=O)[C@H](Cc1ccccc1)NC(=O)[C@H](CC(=O)O)NC(=O)CNC(=O)[C@H](CC(C)C)NC(=O)[C@@H](N)CC(C)C)C(=O)NCC(=O)N[C@@H](CCCCN)C(=O)N[C@@H](CCC(=O)O)C(=O)N[C@@H](Cc1ccccc1)C(=O)N[C@@H](CCCCN)C(=O)N[C@@H](CCCNC(=N)N)C(=O)N[C@H](C(=O)N[C@H](C(=O)N[C@@H](CCC(N)=O)C(=O)N[C@@H](CCCNC(=N)N)C(=O)N[C@H](C(=O)N[C@@H](CCCCN)C(=O)N[C@@H](CC(=O)O)C(=O)N[C@@H](Cc1ccccc1)C(=O)N[C@@H](CC(C)C)C(=O)N[C@@H](CCCNC(=N)N)C(=O)N[C@@H](CC(N)=O)C(=O)N[C@@H](CC(C)C)C(=O)N[C@H](C(=O)N1CCC[C@H]1C(=O)N[C@@H](CCCNC(=N)N)C(=O)N[C@H](C(=O)N[C@@H](CCC(=O)O)C(=O)N[C@@H](CO)C(=O)O)[C@@H](C)O)C(C)C)[C@@H](C)CC)C(C)C)[C@@H](C)CC [CATHELICIDIN]
[6]
  Stability: Unstable
Staphylococcus aureus [1]
  MIC: 5 µM (≈ 22.5 µg/mL)
Pseudomonas aeruginosa [2]
  MIC: 2.5 µM (≈ 11.2 µg/mL)
Staphylococcus aureus [3]
  MIC: 5 µM (≈ 22.5 µg/mL)
[7]
  Stability: Unstable
Pseudomonas aeruginosa [4]
  MIC: 2.5 µM (≈ 11.2 µg/mL)
[8]
  Stability: Unstable
Staphylococcus aureus [5]
  MIC: 2.5 µM (≈ 11.2 µg/mL)
[9]
  Stability: Unstable

## CC[C@@H](C)[C@@H](NC(=O)[C@H](CCCNC(=N)N)NC(=O)[C@H](CCC(N)=O)NC(=O)[C@@H](NC(=O)[C@H](NC(=O)[C@H](CCCNC(=N)N)NC(=O)[C@H](CCCCN)NC(=O)[C@@H](Cc1ccccc1)NC(=O)[C@@H](N)CCC(=O)O)[C@H](C)CC)C(C)C)C(=O)N[C@@H](CCCCN)C(=O)N[C@@H](CC(=O)O)C(=O)N[C@H](Cc1ccccc1)C(=O)N[C@@H](CC(C)C)C(=O)N[C@@H](CCCNC(=N)N)C(=O)N[C@@H](CC(N)=O)C(=O)N[C@@H](CC(C)C)C(=O)N[C@H](C(=O)O)C(C)C [listing 1 of 2 here]
[6]
  Stability: Stable
[7]
  Stability: Stable
[8]
  Stability: Stable
[9]
  Stability: Stable

## CC[C@@H](C)[C@@H](NC(=O)[C@H](CCCNC(=N)N)NC(=O)[C@H](CCC(N)=O)NC(=O)[C@@H](NC(=O)[C@H](NC(=O)[C@H](CCCNC(=N)N)NC(=O)[C@H](CCCCN)NC(=O)[C@@H](Cc1ccccc1)NC(=O)[C@H](CCC(=O)O)NC(C)=O)[C@H](C)CC)C(C)C)C(=O)N[C@@H](CCCCN)C(=O)N[C@@H](CC(=O)O)C(=O)N[C@H](Cc1ccccc1)C(=O)N[C@@H](CC(C)C)C(=O)N[C@@H](CCCNC(=N)N)C(=O)N[C@@H](CC(N)=O)C(=O)N[C@@H](CC(C)C)C(=O)N[C@H](C(N)=O)C(C)C [listing 2 of 2 here]
[6]
  Stability: Stable
[7]
  Stability: Stable
[8]
  Stability: Stable
[9]
  Stability: Stable

## CC[C@@H](C)[C@@H](NC(=O)[C@H](CCCNC(=N)N)NC(=O)[C@H](CCC(N)=O)NC(=O)[C@@H](NC(=O)[C@H](NC(=O)[C@H](CCCNC(=N)N)NC(=O)[C@H](CCCCN)NC(=O)[C@@H](Cc1ccccc1)NC(=O)[C@@H](N)CCC(=O)O)[C@H](C)CC)C(C)C)C(=O)N[C@@H](CCCCN)C(=O)N[C@@H](CC(=O)O)C(=O)N[C@H](Cc1ccccc1)C(=O)N[C@@H](CC(C)C)C(=O)N[C@@H](CCCNC(=N)N)C(=O)N[C@@H](CC(N)=O)C(=O)N[C@@H](CC(C)C)C(=O)N[C@H](C(=O)O)C(C)C [listing 2 of 2 here]
Staphylococcus aureus [1]
  MIC: > 80 µM
Pseudomonas aeruginosa [2]
  MIC: > 80 µM
Staphylococcus aureus [3]
  MIC: > 80 µM
Pseudomonas aeruginosa [4]
  MIC: > 80 µM
Staphylococcus aureus [5]
  MIC: > 80 µM

Source: ChEMBL document CHEMBL1629621, “Evaluation of strategies for improving proteolytic resistance of antimicrobial peptides by using variants of EFK17, an internal segment of LL-37” (Antimicrob Agents Chemother, 2009)
